{"source": "paper PMC12350853", "about": "(Discover Nano, 2025)", "key": {"[1]": {"tested_on": "kidney", "experiment": "Kidney histopathology and semi-quantitative damage score", "type": "in vivo, rat", "conditions": "for kidney histopathological findings: Masson trichrome", "in_short": "(§1)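 Fifty male adult Wistar rats were split into five groups (23–24 °C, 12 h light/dark). Test compound, free or loaded in Fe–Co MOF, was given at 0.4 or 0.8 mg/kg i.v., ten injections at 72 h intervals. Rats were euthanised with pentobarbital sodium 200 mg/kg. H&E sections were scored 1 (normal) to 4 (severe) against organ-specific lesion criteria, blinded, by two specialists.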"}, "[2]": {"tested_on": "testis", "experiment": "Testis histopathology and semi-quantitative damage score", "type": "in vivo, rat", "conditions": "for Testis damage score (TDS): scale 1 normal to 4 severe, mean ± SD", "in_short": "as §1"}, "[3]": {"conditions": "cited from earlier work"}, "[4]": {"tested_on": "liver", "experiment": "Liver histopathology and semi-quantitative damage score", "type": "in vivo, rat", "in_short": "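Male Wistar rats received free or Fe–Co MOF-loaded test compound at 0.4 or 0.8 mg/kg i.v., ten doses 72 h apart. Fixed liver was ethanol-dehydrated, xylene-cleared, paraffin-embedded, microtome-sectioned and H&E-stained. Two specialists scored blindly on a 1–4 scale, and also rated pyknotic nuclei, inflammatory infiltration, bleeding and necrosis each 0–3. Results are mean ± SD.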"}, "[5]": {"tested_on": "male adult Wistar rats", "experiment": "Serum biochemical parameters after repeated intravenous injection", "type": "in vivo, rat", "conditions": "ten injections at 72-hour intervals, vs control", "in_short": "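Male adult Wistar rats (five groups, ten per group) received free or Fe–Co MOF-loaded test compound i.v. at 0.4 or 0.8 mg/kg, ten injections every 72 h. Retro-orbital blood was centrifuged immediately at 5,000 rpm for 10 min. AST, ALT, BUN and creatinine were run on an autoanalyzer with commercial kits. Results are mean ± SD, tested by ANOVA with post hoc comparison against control.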"}, "[6]": {"tested_on": "heart", "experiment": "Heart histopathology and semi-quantitative damage score", "type": "in vivo, rat", "conditions": "for heart histopathological findings: H&E", "in_short": "as §1"}, "[7]": {"tested_on": "liver", "experiment": "Liver MDA level", "type": "in vivo, rat", "conditions": "dose not given", "in_short": "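After ten i.v. injections 72 h apart of free or Fe–Co MOF-loaded test compound (0.4 or 0.8 mg/kg) in male Wistar rats, liver malondialdehyde was measured by a modified literature method. Assays were repeated three times. Results are mean ± SD, compared by ANOVA with post hoc test.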"}, "[8]": {"conditions": "0.4 mg/kg i.v., scale 1 normal to 4 severe, mean ± SD"}}, "note": "“Also recorded” adds a separate entry of the source."}
{"smiles": "CC(C)C[C@H](NC(=O)[C@H](CCc1ccccc1)NC(=O)CN1CCOCC1)C(=O)N[C@@H](Cc1ccccc1)C(=O)N[C@@H](CC(C)C)C(=O)[C@@]1(C)CO1", "note": "[CFZ, Carfilzomib]", "values": [{"measurement": "kidney histopathological findings", "setting": "[1]; 0.4 mg/kg i.v.", "value": "normal proximal and distal tubules with normal-sized nuclei"}, {"measurement": "Renal damage score (RDS)", "setting": "[1]; [8]", "value": "1.5 ± 0.75"}, {"measurement": "kidney histopathological findings", "setting": "[1]; 0.8 mg/kg i.v.", "value": "glomerulosclerosis characterized by swollen lining epithelium and narrowing of the proximal tubule lumen"}, {"measurement": "testis histopathological findings", "setting": "[2]; 0.4 mg/kg i.v.", "value": "no evidence of inflammation, necrosis, or cellular infiltrates"}, {"measurement": "Testis damage score (TDS)", "setting": "[2]; 0.4 mg/kg i.v.", "value": "1.2 ± 0.4"}, {"measurement": "testis histopathological findings", "setting": "[2]; 0.8 mg/kg i.v.", "value": "multinucleated giant Sertoli cells"}, {"measurement": "Testis damage score (TDS)", "setting": "[2]; 0.8 mg/kg i.v.", "value": "1.42 ± 0.53"}, {"measurement": "half-life", "setting": "[3]", "value": "~ 30 min"}, {"measurement": "liver histopathological findings", "setting": "[4]; 0.4 mg/kg i.v.", "value": "normal liver appearance"}, {"measurement": "Liver damage score (LDS)", "setting": "[4]; [8]", "value": "1.6 ± 0.51"}, {"measurement": "liver histopathological findings", "setting": "[4]; 0.8 mg/kg i.v.", "value": "necrosis, inflammatory cell accumulation, and disarray of hepatic cords"}, {"measurement": "serum creatinine levels", "setting": "[5]; 0.4 mg/kg i.v.", "value": "elevation was not observed"}, {"measurement": "ALT levels", "setting": "[5]; 0.8 mg/kg i.v.", "value": "significantly increased"}, {"measurement": "serum AST levels", "setting": "[5]; 0.8 mg/kg i.v.", "value": "Significant elevation"}, {"measurement": "serum BUN levels", "setting": "[5]; 0.8 mg/kg i.v.", "value": "no significant effect"}, {"measurement": "serum creatinine levels", "setting": "[5]; 0.8 mg/kg i.v.", "value": "higher serum creatinine levels"}, {"measurement": "heart histopathological findings", "setting": "[6]; 0.4 mg/kg i.v.", "value": "mild inflammatory cell infiltration"}, {"measurement": "Heart damage score (HDS)", "setting": "[6]; [8]", "value": "1.25 ± 0.46"}, {"measurement": "heart histopathological findings", "setting": "[6]; 0.8 mg/kg i.v., listed as free Carfilzomib", "value": "inflammatory cell infiltration, bleeding, and necrosis; also recorded: severe necrosis"}, {"measurement": "cardiotoxicity by histopathological data", "setting": "[6]; overall statement", "value": "severe cardiotoxicity"}, {"measurement": "liver lipid peroxidation", "setting": "[7]", "value": "significant increase"}]}
